# Test results: ChEMBL document CHEMBL5724801, “EUbOPEN Chemogenomics Library - Multiplex” (2024)
# “And” between values parts separate entries of the source, which are not always exact repeats. Equal values may be shown once. Non-standard residues stand in square brackets, D forms with d. Residues, ends and D or L forms follow the SMILES beside them.
# System: HEK-293T
# Assay: Multiplex assay against HEK293T
# Assay type: toxicity, cell-based
# Details: human
# Summary of the method: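 Phenotypes for tubulin, mitochondrial mass and membrane permeability are expressed as per cents of healthy-nucleus cells. Cells were stained live at seeding with Hoechst33342, BioTracker Green Microtubule Cytoskeleton Dye, MitoTracker Red and Annexin V Alexa Fluor 680, then imaged after compound addition on a CQ1 microscope at 37°C and 5% CO2. Machine-learning gating in CellPathfinder separated Hoechst high-intensity objects from normal cells, divided normal cells by nuclear state (healthy, pyknosed, fragmented) and divided pyknosed cells into mitotic or apoptotic.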
# [1] = 12 h, 1 µM, compound concentration 1 uM
# [2] = 12 h, 10 µM, compound concentration 10 uM
# [3] = 24 h, 1 µM, compound concentration 1 uM
# [4] = 24 h, 10 µM, compound concentration 10 uM
# [5] = 48 h, 1 µM, compound concentration 1 uM
# [6] = 48 h, 10 µM, compound concentration 10 uM
compound,measurement,setting,value
CC(C)C[C@@H]1NC(=O)[C@@H](C(C)C)NC(=O)[C@@H]2CCCN2C(=O)[C@@H](CC(=O)O)NC(=O)[C@@H](Cc2c[nH]c3ccccc23)NC1=O [BQ-123] (cyclo(L[dW][dD]P[dV])),Population Apoptotic (%),[1],46%
same,Population Fragmented Nuclei (%),[1],7% and 5%
same,Population Healthy Nuclei (%),[1],80% and 82%
same,Population Hoechst High Intensity Objects (%),[1],4% and 7%
same,Population Membrane Permeable-Phenotype (%),[1],0%
same,Population Mitochondria Different-Phenotype (%),[1],39% and 59%
same,Population Mitotic Cells (%),[1],53%
same,Population Normal (%),[1],95% and 92%
same,Population Pyknosed Nuclei (%),[1],11%
same,Population Tubulin-Different-Phenotype (%),[1],32% and 19%
same,Total Cell Count,[1],376 and 392
same,Population Apoptotic (%),[2],30% and 71%
same,Population Fragmented Nuclei (%),[2],7% and 5%
same,Population Healthy Nuclei (%),[2],78%
same,Population Hoechst High Intensity Objects (%),[2],7% and 11%
same,Population Membrane Permeable-Phenotype (%),[2],0%
same,Population Mitochondria Different-Phenotype (%),[2],48% and 65%
same,Population Mitotic Cells (%),[2],69% and 28%
same,Population Normal (%),[2],92% and 88%
same,Population Pyknosed Nuclei (%),[2],14% and 16%
same,Population Tubulin-Different-Phenotype (%),[2],31% and 22%
same,Total Cell Count,[2],387 and 265
same,Population Apoptotic (%),[3],26% and 40%
same,Population Fragmented Nuclei (%),[3],10% and 7%
same,Population Healthy Nuclei (%),[3],79% and 82%
same,Population Hoechst High Intensity Objects (%),[3],3% and 5%
same,Population Membrane Permeable-Phenotype (%),[3],0%
same,Population Mitochondria Different-Phenotype (%),[3],27% and 35%
same,Population Mitotic Cells (%),[3],73% and 59%
same,Population Normal (%),[3],96% and 94%
same,Population Pyknosed Nuclei (%),[3],9%
same,Population Tubulin-Different-Phenotype (%),[3],21% and 14%
same,Total Cell Count,[3],497 and 538
same,Population Apoptotic (%),[4],25% and 57%
same,Population Fragmented Nuclei (%),[4],11% and 8%
same,Population Healthy Nuclei (%),[4],77% and 78%
same,Population Hoechst High Intensity Objects (%),[4],6% and 7%
same,Population Membrane Permeable-Phenotype (%),[4],0%
same,Population Mitochondria Different-Phenotype (%),[4],31% and 50%
same,Population Mitotic Cells (%),[4],75% and 42%
same,Population Normal (%),[4],93% and 92%
same,Population Pyknosed Nuclei (%),[4],11% and 12%
same,Population Tubulin-Different-Phenotype (%),[4],24% and 18%
same,Total Cell Count,[4],511 and 302
same,Population Apoptotic (%),[5],21% and 24%
same,Population Fragmented Nuclei (%),[5],11%
same,Population Healthy Nuclei (%),[5],79% and 81%
same,Population Hoechst High Intensity Objects (%),[5],3% and 5%
same,Population Membrane Permeable-Phenotype (%),[5],0% and 1%
same,Population Mitochondria Different-Phenotype (%),[5],22% and 18%
same,Population Mitotic Cells (%),[5],78% and 75%
same,Population Normal (%),[5],96% and 94%
same,Population Pyknosed Nuclei (%),[5],9% and 7%
same,Population Tubulin-Different-Phenotype (%),[5],15% and 10%
same,Total Cell Count,[5],719 and 777
same,Population Apoptotic (%),[6],25% and 40%
same,Population Fragmented Nuclei (%),[6],16% and 11%
same,Population Healthy Nuclei (%),[6],77% and 80%
same,Population Hoechst High Intensity Objects (%),[6],3%
same,Population Membrane Permeable-Phenotype (%),[6],1% and 0%
same,Population Mitochondria Different-Phenotype (%),[6],21% and 29%
same,Population Mitotic Cells (%),[6],75% and 59%
same,Population Normal (%),[6],96%
same,Population Pyknosed Nuclei (%),[6],6% and 8%
same,Population Tubulin-Different-Phenotype (%),[6],15% and 16%
same,Total Cell Count,[6],756 and 477
Cc1cc(-c2ccc3c(c2)CC[C@H]3N2CC3(CCN(C(=O)Cc4cn5cc(C)sc5n4)CC3)C2)ncn1 [PF-5190457],Population Apoptotic (%),[1],36% and 47%
same,Population Fragmented Nuclei (%),[1],5% and 8%
same,Population Healthy Nuclei (%),[1],83% and 72%
same,Population Hoechst High Intensity Objects (%),[1],5% and 10%
same,Population Membrane Permeable-Phenotype (%),[1],0%
same,Population Mitochondria Different-Phenotype (%),[1],40% and 53%
same,Population Mitotic Cells (%),[1],63% and 52%
same,Population Normal (%),[1],94% and 89%
same,Population Pyknosed Nuclei (%),[1],11% and 19%
same,Population Tubulin-Different-Phenotype (%),[1],25% and 22%
same,Total Cell Count,[1],418 and 258
same,Population Apoptotic (%),[2],40% and 54%
same,Population Fragmented Nuclei (%),[2],9% and 3%
same,Population Healthy Nuclei (%),[2],75% and 80%
same,Population Hoechst High Intensity Objects (%),[2],11% and 8%
same,Population Membrane Permeable-Phenotype (%),[2],0%
same,Population Mitochondria Different-Phenotype (%),[2],53% and 70%
same,Population Mitotic Cells (%),[2],60% and 45%
same,Population Normal (%),[2],88% and 91%
same,Population Pyknosed Nuclei (%),[2],14% and 16%
same,Population Tubulin-Different-Phenotype (%),[2],37% and 40%
same,Total Cell Count,[2],455 and 322
same,Population Apoptotic (%),[3],21% and 45%
same,Population Fragmented Nuclei (%),[3],8% and 11%
same,Population Healthy Nuclei (%),[3],77% and 78%
same,Population Hoechst High Intensity Objects (%),[3],2% and 7%
same,Population Membrane Permeable-Phenotype (%),[3],0% and 1%
same,Population Mitochondria Different-Phenotype (%),[3],24% and 35%
same,Population Mitotic Cells (%),[3],78% and 54%
same,Population Normal (%),[3],97% and 92%
same,Population Pyknosed Nuclei (%),[3],13% and 9%
same,Population Tubulin-Different-Phenotype (%),[3],16% and 11%
same,Total Cell Count,[3],549 and 352
same,Population Apoptotic (%),[4],25% and 36%
same,Population Fragmented Nuclei (%),[4],10% and 5%
same,Population Healthy Nuclei (%),[4],75% and 81%
same,Population Hoechst High Intensity Objects (%),[4],5% and 6%
same,Population Membrane Permeable-Phenotype (%),[4],1% and 0%
same,Population Mitochondria Different-Phenotype (%),[4],28% and 51%
same,Population Mitotic Cells (%),[4],74% and 63%
same,Population Normal (%),[4],94% and 93%
same,Population Pyknosed Nuclei (%),[4],14% and 13%
same,Population Tubulin-Different-Phenotype (%),[4],30% and 23%
same,Total Cell Count,[4],638 and 425
same,Population Apoptotic (%),[5],25% and 39%
same,Population Fragmented Nuclei (%),[5],14% and 12%
same,Population Healthy Nuclei (%),[5],79% and 80%
same,Population Hoechst High Intensity Objects (%),[5],1% and 3%
same,Population Membrane Permeable-Phenotype (%),[5],1%
same,Population Mitochondria Different-Phenotype (%),[5],18% and 21%
same,Population Mitotic Cells (%),[5],74% and 60%
same,Population Normal (%),[5],98% and 96%
same,Population Pyknosed Nuclei (%),[5],5% and 6%
same,Population Tubulin-Different-Phenotype (%),[5],9% and 10%
same,Total Cell Count,[5],873 and 531
same,Population Apoptotic (%),[6],24% and 46%
same,Population Fragmented Nuclei (%),[6],14% and 13%
same,Population Healthy Nuclei (%),[6],77% and 78%
same,Population Hoechst High Intensity Objects (%),[6],2% and 4%
same,Population Membrane Permeable-Phenotype (%),[6],0%
same,Population Mitochondria Different-Phenotype (%),[6],27% and 32%
same,Population Mitotic Cells (%),[6],76% and 53%
same,Population Normal (%),[6],97% and 95%
same,Population Pyknosed Nuclei (%),[6],8%
same,Population Tubulin-Different-Phenotype (%),[6],20%
same,Total Cell Count,[6],927 and 520
CCOc1ccccc1C(=O)NCC1(N2CCN(CC)CC2)CCCCC1,Population Apoptotic (%),[1],17.61% and 11.57%
same,Population Fragmented Nuclei (%),[1],1.59% and 5.52%
same,Population Hoechst High Intensity Objects (%),[1],0%
same,Population Membrane Permeable-Phenotype (%),[1],0.66% and 6.25%
same,Population Mitotic Cells (%),[1],82.39% and 88.43%
same,Population Normal (%),[1],100%
same,Population Pyknosed Nuclei (%),[1],50.48% and 83.45%
same,Population Tubulin-Different-Phenotype (%),[1],10.6% and 18.75%
same,Total Cell Count,[1],315 and 145
same,Population Apoptotic (%),[2],15.84% and 21.31%
same,Population Fragmented Nuclei (%),[2],1.84% and 5.41%
same,Population Healthy Nuclei (%),[2],36.2% and 12.16%
same,Population Hoechst High Intensity Objects (%),[2],0% and 0.67%
same,Population Membrane Permeable-Phenotype (%),[2],0.85% and 0%
same,Population Mitochondria Different-Phenotype (%),[2],25.42% and 50%
same,Population Mitotic Cells (%),[2],84.16% and 78.69%
same,Population Normal (%),[2],100% and 99.33%
same,Population Pyknosed Nuclei (%),[2],61.96% and 82.43%
same,Population Tubulin-Different-Phenotype (%),[2],38.14% and 77.78%
same,Total Cell Count,[2],326 and 149
same,Population Apoptotic (%),[3],13.73% and 14.84%
same,Population Fragmented Nuclei (%),[3],1% and 7.69%
same,Population Hoechst High Intensity Objects (%),[3],0.2% and 0.59%
same,Population Membrane Permeable-Phenotype (%),[3],2.05% and 0%
same,Population Mitochondria Different-Phenotype (%),[3],24.34% and 10.71%
same,Population Mitotic Cells (%),[3],86.27% and 85.16%
same,Population Normal (%),[3],99.8% and 99.41%
same,Population Pyknosed Nuclei (%),[3],30.66% and 75.74%
same,Population Tubulin-Different-Phenotype (%),[3],21.41% and 10.71%
same,Total Cell Count,[3],500 and 170
same,Population Apoptotic (%),[4],40.41% and 45.37%
same,Population Fragmented Nuclei (%),[4],1.63% and 6.29%
same,Population Hoechst High Intensity Objects (%),[4],0%
same,Population Membrane Permeable-Phenotype (%),[4],1.45% and 0%
same,Population Mitochondria Different-Phenotype (%),[4],39.49% and 42.31%
same,Population Mitotic Cells (%),[4],59.59% and 54.63%
same,Population Normal (%),[4],100%
same,Population Pyknosed Nuclei (%),[4],34.03% and 75.52%
same,Population Tubulin-Different-Phenotype (%),[4],64.13% and 73.08%
same,Total Cell Count,[4],429 and 143
same,Population Fragmented Nuclei (%),[5],1.56% and 2.66%
same,Population Healthy Nuclei (%),[5],84.02% and 40.96%
same,Population Hoechst High Intensity Objects (%),[5],0%
same,Population Membrane Permeable-Phenotype (%),[5],5.34% and 1.3%
same,Population Mitochondria Different-Phenotype (%),[5],24.83% and 45.45%
same,Population Mitotic Cells (%),[5],94.59% and 81.13%
same,Population Normal (%),[5],100%
same,Population Apoptotic (%),[6],21.8% and 42.22%
same,Population Fragmented Nuclei (%),[6],2.46% and 4.08%
same,Population Healthy Nuclei (%),[6],79.37% and 50%
same,Population Hoechst High Intensity Objects (%),[6],0.14% and 1.01%
same,Population Membrane Permeable-Phenotype (%),[6],3.96% and 3.06%
same,Population Mitochondria Different-Phenotype (%),[6],67.81% and 74.49%
same,Population Mitotic Cells (%),[6],78.2% and 57.78%
same,Population Normal (%),[6],99.86% and 98.99%
same,Population Pyknosed Nuclei (%),[6],18.17% and 45.92%
